Source: PubChem BioAssay (several laboratories)
Compounds with a hit are over-represented: about 1.4% of the library has one in this group of screens.
IDE act = activators of human insulin-degrading enzyme in cells. P14735. HEK cells, FAbeta-B cleavage, fluorescence polarization; 0% vehicle, 100% cell-free pure enzyme wells. activation, % at 5.96 µM. 340,000 tested, 0.073% active. AID 493087;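 active means activation above the mean of all tested compounds plus 3 SD, set per screening campaign, cut at about 17% in these data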
Target sequence (P14735 whole entry, looked up): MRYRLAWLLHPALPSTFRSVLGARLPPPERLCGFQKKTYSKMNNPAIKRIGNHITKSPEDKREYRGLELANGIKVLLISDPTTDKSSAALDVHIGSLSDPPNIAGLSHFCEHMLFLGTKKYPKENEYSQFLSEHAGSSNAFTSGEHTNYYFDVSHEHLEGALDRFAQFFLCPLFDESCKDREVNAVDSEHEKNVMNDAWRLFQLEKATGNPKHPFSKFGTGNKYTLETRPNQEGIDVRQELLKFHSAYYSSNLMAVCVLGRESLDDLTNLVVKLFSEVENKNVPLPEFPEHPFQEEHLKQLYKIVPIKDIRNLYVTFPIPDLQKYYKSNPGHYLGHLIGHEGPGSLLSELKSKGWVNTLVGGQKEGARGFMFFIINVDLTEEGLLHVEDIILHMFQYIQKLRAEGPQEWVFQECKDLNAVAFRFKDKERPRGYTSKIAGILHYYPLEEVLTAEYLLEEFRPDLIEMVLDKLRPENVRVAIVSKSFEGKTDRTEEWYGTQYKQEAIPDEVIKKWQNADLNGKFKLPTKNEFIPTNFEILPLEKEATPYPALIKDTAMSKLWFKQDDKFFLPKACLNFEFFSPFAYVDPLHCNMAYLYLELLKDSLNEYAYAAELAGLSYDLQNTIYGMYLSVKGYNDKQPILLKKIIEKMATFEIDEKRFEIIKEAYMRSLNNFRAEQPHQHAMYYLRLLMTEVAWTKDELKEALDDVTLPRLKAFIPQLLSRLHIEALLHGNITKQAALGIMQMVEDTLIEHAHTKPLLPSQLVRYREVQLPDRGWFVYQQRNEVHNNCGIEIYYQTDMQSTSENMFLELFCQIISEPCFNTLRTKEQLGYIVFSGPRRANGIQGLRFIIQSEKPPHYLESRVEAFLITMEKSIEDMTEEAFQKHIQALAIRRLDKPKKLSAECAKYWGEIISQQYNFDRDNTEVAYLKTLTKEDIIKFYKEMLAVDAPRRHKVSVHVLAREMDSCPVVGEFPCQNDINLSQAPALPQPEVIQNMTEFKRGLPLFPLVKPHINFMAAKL
Efflux pump mplx = blocks antifungal efflux pumps in multiplex yeast assay; S. cerevisiae Candida pump triplex, Nile Red efflux; inhibition, % at 10 µM; 330,000 tested, 0.44% active;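 active means plate passing quality check with inhibition over a set limit, or well fluorescence over plate mean plus 4 SD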;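 further: Nile Red retained in pooled yeast measured as flow cytometry median fluorescence; 0% = buffer negative control and 100% = Enniatin B positive control; higher means more Nile Red kept so more efflux inhibition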
HDAC3 inh = human HDAC3 inhibition; inhibition, % at 8.3 µM; AID 2718; recombinant HDAC3, fluorogenic peptide/trypsin coupled, fluorescence; 320,000 tested, 0.15% active; in the data active means inhibition above about 26%, passing the limit was not always enough
CR mimetic SO = lowers age-related superoxide in aged yeast cells; S. cerevisiae aged cells, superoxide DHE fluorescence; stronger effect = lower value; superoxide response (% of plate mean), % at 10 µM; 330,000 tested, 0.18% active; AID 2690;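 active means superoxide response under a set limit, about three screen SD below normal, cut at about 65% in these data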;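 further: yeast aged for seven days with compound at 30 °C before DHE staining; 100% = average MFI of all compound-treated wells on the plate with controls excluded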
Tb MetRS inh = blocks T. brucei methionyl-tRNA synthetase activity; purified T. brucei MetRS, ATP depletion, Kinase-Glo luminescence; inhibition, % at 11.9 µM; 360,000 tested, 0.4% active; AID 624268;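 active means inhibition above a per-plate cutoff of the control wells' mean inhibition plus 3 SD, cut at about 5.5% in these data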;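 further: 0% = DMSO wells median and 100% = median of wells with control inhibitor compound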
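Dosing: 11.9 µM compound single dose, 0.9% DMSO; Assay system: purified T. brucei MetRS enzyme; Measured by: Kinase-Glo luciferase luminescence reporting remaining unconsumed ATP; Schedule: 15 min plus 2 h at 25 °C.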
IDE cell inh = inhibits human insulin-degrading enzyme in HEK cells | inhibition, % at 5.59 µM | FAbetaB cleavage, fluorescence polarization | 320,000 tested, 0.41% active | P14735;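 active means percent inhibition above the average of all tested compounds plus 3 SD, set per screening campaign, cut at about 16% in these data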;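 further: IDE supplied by intact live HEK cells; FP after avidin binding of uncleaved biotin substrate so inhibition keeps polarization high; 0% = DMSO wells and 100% = 60 µM reference IDE inhibitor Ii1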
TbMetRS confirm = Trypanosoma brucei MetRS inhibition confirmed; shares compounds with Tb MetRS inh; T. brucei MetRS enzyme, luminescence (ATP depletion); inhibition, % at 11.9 µM; 1,400 tested, 93% active; in the data active means inhibition above about 7%
Jurkat tox = kills Jurkat cells in T. brucei MetRS counterscreen; 1,400 tested, 12% active; shares compounds with Tb MetRS inh; Jurkat cells viability, ATP luminescence; inhibition, % at 8.3 µM; in the data active means inhibition above about 15%;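 further: 0% = vehicle and 100% = reference inhibitor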
Tb MetRS inh FP = inhibits T. brucei methionyl tRNA synthetase in orthogonal FP test; inhibition, % at 11.9 µM; shares compounds with Tb MetRS inh; purified T. brucei MetRS, fluorescence polarization; 1,400 tested, 44% active; in the data active means inhibition above about 17%;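 further: 0% = vehicle wells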
* hit, by the source's call; x = not tested or not shown.

SMILES	IDE act	Efflux pump mplx	HDAC3 inh	CR mimetic SO	Tb MetRS inh	IDE cell inh	TbMetRS confirm	Jurkat tox	Tb MetRS inh FP
COc1ccc(S(=O)(=O)N2CCCC2)cc1OC	3.0	-0.2	-15.1	100.7	-1.3	4.8	x	x	x
N#Cc1c(N)n(C2OC(CO)C(O)C2O)c2ncnc(N)c12 (stereo unspecified)	3.5	x	x	x	7.8*	x	29.9*	97.5*	10.0
O=C(Nc1cccc(S(=O)(=O)N2CCOCC2)c1)c1ccc(Cl)c([N+](=O)[O-])c1	3.6	-0.3	-2.6	96.2	7.7*	-1.9	18.8*	21.4*	15.3
Cc1ccc(N(CC(=O)Nc2cc(Cl)ccc2Oc2ccccc2)S(C)(=O)=O)c(C)c1	1.9	0.0	17.1	93.8	-0.6	5.1	x	x	x
Cc1cc(SCC(=O)N/N=C/c2ccc(O)cc2O)c(C)cc1Br	6.8	0.3	10.8	96.0	51.6*	6.8	92.5*	41.2*	75.3*
CCOC(=O)C1NN=C(C(=O)c2ccccc2)C1c1ccccc1 (stereo unspecified)	-3.0	0.0	x	100.5	0.1	-1.8	x	x	x
Cc1ccc(CN2C(=O)CSCC2(C)C(=O)NCc2ccccc2)cc1 (stereo unspecified)	x	x	x	x	-0.1	x	x	x	x
COc1ccc(C(C)(C)C)cc1NC(=O)CCCN1C(=O)NC(C)(C)C1=O	4.6	-0.1	-12.8	113.0	-0.4	5.8	x	x	x
Cc1ccc(NC(=O)c2ccc3c(c2)NC(=O)CS3)nc1	1.1	-0.2	-1.8	100.6	-0.2	3.2	x	x	x
CCc1ccc(-c2cc3c(=O)n(CC(=O)N4CCCC4)nc(C)n3n2)cc1	-0.6	0.0	-1.6	116.1	-0.3	6.3	x	x	x
CC(C)N(CC#CC(O)(c1ccccc1)c1ccccc1)C(C)C	4.7	0.0	8.9	94.7	0.6	4.6	x	x	x
O=C(Nc1ccc(Cl)c(Cl)c1)OCCNC(=O)c1cccc(Cl)c1	1.1	0.1	7.3	115.6	39.6*	2.2	58.2*	4.7	35.1*
COc1ccc(C(=O)C(=O)N2CCN(c3ccc(C)cc3)CC2)cc1OC	x	x	x	x	-0.1	x	x	x	x
O=C(CSCC(=O)OCn1nnc2ccccc2c1=O)Nc1ccc(Cl)cc1	-1.3	0.1	5.4	91.3	16.0*	4.4	14.3*	6.1	2.8
Cc1ccc2nc(SCC(=O)NC3CCS(=O)(=O)C3)[nH]c2c1 (stereo unspecified)	-2.7	0.1	2.7	101.4	9.7*	0.3	36.8*	-9.3	13.9
CC(=O)c1cccc(NC(=O)C(C)OC(=O)CNC(=O)c2ccc(C)s2)c1 (stereo unspecified)	-0.7	0.0	-16.8	99.4	14.5*	4.0	28.8*	1.1	10.6
Cc1cccc(C)c1-n1nnnc1C1(C)CCC(=O)N1CCCN1CCOCC1 (stereo unspecified)	x	x	x	x	-0.2	x	x	x	x
Clc1ccc2[nH]c3c(c2c1)CCc1cn[nH]c1-3	5.1	-0.1	-0.5	94.0	31.7*	2.2	28.2*	4.8	99.7*
O=C(NCc1cccc(Cl)c1)c1cccc(S(=O)(=O)N2CCCC2)c1	-1.6	-0.1	-4.3	94.4	12.9*	-5.8	42.7*	2.4	26.3*
Cc1ccc2[nH]c(=O)c(CN(Cc3ccccc3)C(=S)NCCCN(C)C)cc2c1	4.8	0.0	4.3	90.8	7.0*	6.2	17.2*	17.1*	10.2
Cc1ccc(S(=O)(=O)N2CCN(Cc3nc4ccccc4[nH]3)CC2)cc1C	1.8	-0.1	-3.4	104.0	5.8*	-0.5	16.8*	-0.4	4.5
Cc1[nH]n(-c2ccccc2)c(=O)c1C(c1ccc(O)c([N+](=O)[O-])c1)c1c(C)[nH]n(-c2ccccc2)c1=O	5.2	0.0	7.7	96.7	12.9*	-0.1	0.6	1.4	2.0
CN(CC(=O)Nc1ccc(F)cc1)C(=O)c1ccc(-c2ccc(F)cc2)o1	x	x	x	x	2.0	x	x	x	x
COc1ccc(CCN2C(=S)N(C)C(=O)C2CC(=O)Nc2ccc(F)cc2)cc1 (stereo unspecified)	x	-0.1	2.0	108.4	57.7*	6.5	80.8*	5.5	50.8*
Cc1ccc(NC(=O)c2ccccc2OCC(=O)Nc2cccc(Cl)c2C)nc1	x	0.1	3.3	122.2	x	3.7	x	x	x
SMILES	IDE act	Efflux pump mplx	HDAC3 inh	CR mimetic SO	Tb MetRS inh	IDE cell inh	TbMetRS confirm	Jurkat tox	Tb MetRS inh FP
c1ccc2c3c([nH]c2c1)-c1[nH]ncc1CC3	-2.6	0.0	0.3	113.6	16.1*	4.9	19.3*	2.5	22.0*
CC(C)(C)c1csc(NC(=O)CSC2=NCCS2)n1	4.4	0.1	2.7	103.5	6.0*	-0.7	2.0	4.0	7.5
CCC1=C(OC(=O)N(CC)CC)N2C(=O)OC(=NCCc3c[nH]c4ccccc34)[C@]2(Cc2ccccc2)[C@H]2C1=CC[C@H]1C(=O)N(c3ccccc3)C(=O)[C@H]12	0.8	0.1	-7.7	94.7	-0.4	5.2	x	x	x
C[C@H](O)[C@@H]1C(=O)N2CCc3c([nH]c4ccccc34)[C@@H]2C[C@@H]1N(C)C(=O)Nc1cc(Cl)cc(Cl)c1	x	x	x	x	71.2*	x	90.6*	17.9*	70.5*
Cc1nccn1CC(O)COc1ccc(Cl)cc1Cl (stereo unspecified)	3.0	0.0	-2.2	100.3	9.5*	-5.6	11.3*	7.5	-2.3
Cn1c(CCN2CCN(c3ccccc3)CC2)nc2cc(NC(=O)c3ccco3)ccc21	3.0	-0.2	4.8	104.4	-0.1	7.6	x	x	x
CSc1ccccc1OCc1cc(C(=O)NCCC2=CCCCC2)no1	-4.4	0.0	-4.0	104.1	-0.2	3.2	x	x	x
CCN1CCN(C(=O)/C=C/c2ccc([N+](=O)[O-])cc2)CC1	3.1	0.1	5.1	92.7	-0.3	-0.1	x	x	x
O=C(c1cnc(Cc2c[nH]c3ccccc23)c(I)c1)N1CCN(Cc2ccccc2)CC1	x	x	x	x	2.1	x	x	x	x
O=C(COc1ccccc1)NC(=S)Nc1cccc2cc(O)ccc12	-1.2	-0.3	5.7	92.1	-0.5	-1.4	x	x	x
C=CCn1c(O)c(N=NC(=O)OCC)c2ccccc21	-1.4	-0.1	x	98.3	0.2	0.2	x	x	x
NS(=O)(=O)c1ccc(NC(=S)NCc2cccc(Cl)c2)cc1	-3.0	-0.1	-11.5	109.9	16.9*	0.1	36.1*	29.1*	12.5
O=C(Nc1ccc2c(c1)OCCO2)C1C(c2ccccc2)=Nc2ccccc2N1C(=O)c1cccnc1 (stereo unspecified)	x	x	x	x	-0.3	x	x	x	x
CC(=O)c1ccc(NC(=O)Nc2ccccc2)cc1	1.2	0.0	1.7	110.7	1.4	0.4	x	x	x
